In ChEMBL document CHEMBL3739271, “Synthesis and evaluation of a series of resveratrol analogues as potent anti-cancer agents that target tubulin” (2015):
Calls of active or inactive are those of the source. The calls are words filed in the database; no cut-off is given here.

Columns and labels:
[1] = tested on: MDA-MB-468; assay: Cytotoxicity against human MDA-MB-468 cells by SRB assay; format: functional
How it was run: (§1)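 NCI 60 human tumor cell line panel, sulforhodamine B (SRB) protein-stain read-out. Compounds were first screened at a single dose of 10^-5 M, and selected compounds were then tested in a five-dose format. GI50 is the drug concentration giving a 50% reduction in net protein increase relative to control cells.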

[2] = tested on: SK-MEL-5; assay: Cytotoxicity against human SK-MEL-5 cells by SRB assay; format: functional; how it was run: as §1
[3] = tested on: MCF7; assay: Cytotoxicity against human MCF7 cells by SRB assay; format: functional; how it was run: as §1
[4] = tested on: NCI-H23; assay: Cytotoxicity against human NCI-H23 cells by SRB assay; format: functional; how it was run: as §1
[5] = tested on: MDA-MB-231; assay: Cytotoxicity against human MDA-MB-231 cells by SRB assay; format: functional; how it was run: as §1
[6] = tested on: NCI-H522; assay: Cytotoxicity against human NCI-H522 cells by SRB assay; format: functional; how it was run: as §1
[7] = tested on: 786-0; assay: Cytotoxicity against human 786-0 cells by SRB assay; format: functional; how it was run: as §1
[8] = tested on: SK-MEL-2; assay: Cytotoxicity against human SK-MEL-2 cells by SRB assay; format: functional; how it was run: as §1
[9] = tested on: HT-29; assay: Cytotoxicity against human HT-29 cells by SRB assay; format: functional; how it was run: as §1
[10] = Cytotoxicity against human HL-60(TB) cells by SRB assay; format: functional
How it was run: (§2)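 NCI 60-cell-line panel using sulforhodamine B protein stain. Initial single-dose screen at 10^-5 M, then five-dose testing. GI50 is the drug concentration giving a 50% reduction in net protein increase relative to control cells.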

[11] = Cytotoxicity against human SKOV3 cells by SRB assay; format: functional; conditions: SK-OV-3; how it was run: as §1
[12] = tested on: SK-MEL-28; assay: Cytotoxicity against human SK-MEL-28 cells by SRB assay; format: functional; how it was run: as §1
[13] = Cytotoxicity against human SNB19 cells by SRB assay; format: functional; conditions: SNB-19; how it was run: as §1
[14] = tested on: ACHN; assay: Cytotoxicity against human ACHN cells by SRB assay; format: functional; how it was run: as §1
[15] = Cytotoxicity against human HCC2998 cells by SRB assay; format: functional; conditions: HCC 2998; how it was run: as §1
[16] = tested on: MDA-MB-435; assay: Cytotoxicity against human MDA-MB-435 cells by SRB assay; format: functional; how it was run: as §1
[17] = Cytotoxicity against human HCT15 cells by SRB assay; format: functional; conditions: HCT-15; how it was run: as §1
[18] = Cytotoxicity against human UACC62 cells by SRB assay; format: functional; conditions: UACC-62; how it was run: as §1
[19] = tested on: KM12; assay: Cytotoxicity against human KM12 cells by SRB assay; format: functional; how it was run: as §1
[20] = Cytotoxicity against human SF268 cells by SRB assay; format: functional; conditions: SF-268; how it was run: as §1
[21] = Cytotoxicity against human OVCAR4 cells by SRB assay; format: functional; conditions: OVCAR-4; how it was run: as §1
[22] = tested on: NCI/ADR-RES; assay: Cytotoxicity against human NCI/ADR-RES cells by SRB assay; format: functional; how it was run: as §1
[23] = Cytotoxicity against human HCT116 cells by SRB assay; format: functional; conditions: HCT-116; how it was run: as §1
[24] = Cytotoxicity against human HOP92 cells by SRB assay; format: functional; conditions: HOP-92; how it was run: as §1
[25] = tested on: A549; assay: Cytotoxicity against human A549 cells by SRB assay; format: functional; how it was run: as §1
[26] = tested on: MV4-11; assay: Inhibition of alpha-tubulin polymerization in human MV4-11 cells at 25 to 100 nM after 2 hrs by Western blotting; format: cell-based
How it was run: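 MV4-11 cells treated for 2 hours at 25, 50 and 100 nM. Microtubule polymerization then assessed by immunoblot.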

[27] = Cytotoxicity against human SNB75 cells by SRB assay; format: functional; conditions: SNB-75; how it was run: as §1
[28] = tested on: U-251; assay: Cytotoxicity against human U251 cells by SRB assay; format: functional; how it was run: as §1
[29] = tested on: K562; assay: Cytotoxicity against human K562 cells by SRB assay; format: functional; how it was run: as §1
[30] = tested on: MV4-11; assay: Anti-leukemia activity against human MV4-11 cells after 48 hrs by Annexin-V staining; format: functional; conditions: MV4-11, 48 h, read-out: LD50 (the source's name)
How it was run: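 MV4-11 AML cells exposed to increasing compound concentrations for 24 and 48 h. Viability measured by Annexin V/7-AAD staining and expressed as percent Annexin V-/7-AAD- cells relative to control. N = 5, error bars SD. LD50 values derived from these curves.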

[31] = Cytotoxicity against human IGROV1 cells by SRB assay; format: functional; conditions: IGROV-1; how it was run: as §2
[32] = Cytotoxicity against human OVCAR3 cells by SRB assay; format: functional; conditions: OVCAR-3; how it was run: as §1
[33] = Cytotoxicity against human SF295 cells by SRB assay; format: functional; conditions: SF-295; how it was run: as §1
[34] = tested on: CCRF-CEM; assay: Cytotoxicity against human CCRF-CEM cells by SRB assay; format: functional; how it was run: as §1
[35] = tested on: A498; assay: Cytotoxicity against human A498 cells by SRB assay; format: functional; how it was run: as §1
[36] = Cytotoxicity against human MOLT4 cells by SRB assay; format: functional; conditions: MOLT-4; how it was run: as §1
[37] = Cytotoxicity against human Hs578T cells by SRB assay; format: functional; conditions: Hs-578T; how it was run: as §1
[38] = tested on: SR; assay: Cytotoxicity against human SR cells by SRB assay; format: functional; how it was run: as §1
[39] = Cytotoxicity against human SF539 cells by SRB assay; format: functional; conditions: SF-539; how it was run: as §1
[40] = tested on: M14; assay: Cytotoxicity against human M14 cells by SRB assay; format: functional; how it was run: as §1
[41] = Cytotoxicity against human LOXIMVI cells by SRB assay; format: functional; conditions: LOX IMVI; how it was run: as §2
[42] = Cytotoxicity against human SW620 cells by SRB assay; format: functional; conditions: SW-620; how it was run: as §1
[43] = Cytotoxicity against human RPMI8226 cells by SRB assay; format: functional; conditions: RPMI-8226; how it was run: as §1
[44] = Cytotoxicity against human COLO205 cells by SRB assay; format: functional; conditions: COLO 205; how it was run: as §1
[45] = Cytotoxicity against human UO31 cells by SRB assay; format: functional; conditions: UO-31; how it was run: as §1
[46] = tested on: CAKI-1; assay: Cytotoxicity against human CAKI-1 cells by SRB assay; format: functional; how it was run: as §1
[47] = Cytotoxicity against human HOP62 cells by SRB assay; format: functional; conditions: HOP-62; how it was run: as §1

COc1ccc(/C=C(/C#N)c2cc(OC)c(OC)c(OC)c2)cc1O
GI50 [1]: < 0.01 µM
GI50 [2]: < 0.01 µM
GI50 [3]: < 0.01 µM
GI50 [4]: < 0.01 µM
GI50 [5]: < 0.01 µM
GI50 [6]: < 0.01 µM
GI50 [7]: 0.02 µM
GI50 [8]: < 0.01 µM
GI50 [9]: 0.32 µM
GI50 [10]: < 0.01 µM
GI50 [11]: < 0.01 µM
GI50 [12]: < 0.01 µM
GI50 [13]: < 0.01 µM
GI50 [14]: < 0.01 µM
GI50 [15]: < 0.01 µM
GI50 [16]: < 0.01 µM
GI50 [17]: < 0.01 µM
GI50 [18]: < 0.01 µM
GI50 [19]: < 0.01 µM
GI50 [20]: < 0.01 µM
GI50 [21]: < 0.01 µM
GI50 [22]: < 0.01 µM
GI50 [23]: < 0.01 µM
GI50 [24]: < 0.01 µM
GI50 [25]: < 0.01 µM
inhibition [26]: Active
GI50 [27]: < 0.01 µM
GI50 [28]: < 0.01 µM
GI50 [29]: < 0.01 µM
CC50 [30]: 0.0025 µM
GI50 [31]: < 0.01 µM
GI50 [32]: < 0.01 µM
GI50 [33]: 0.01 µM
GI50 [34]: < 0.01 µM
GI50 [35]: < 0.01 µM
GI50 [36]: < 0.01 µM
GI50 [37]: < 0.01 µM
GI50 [38]: < 0.01 µM
GI50 [39]: < 0.01 µM
GI50 [40]: < 0.01 µM
GI50 [41]: < 0.01 µM
GI50 [42]: < 0.01 µM
GI50 [43]: < 0.01 µM
GI50 [44]: 0.3 µM
GI50 [45]: < 0.01 µM
GI50 [46]: < 0.01 µM

COc1ccc(/C=C(\C#N)c2cc(OC)c(OC)c(OC)c2)cc1O
GI50 [1]: < 0.01 µM
GI50 [2]: < 0.01 µM
GI50 [3]: < 0.01 µM
GI50 [4]: < 0.01 µM
GI50 [5]: < 0.01 µM
GI50 [6]: < 0.01 µM
GI50 [7]: < 0.01 µM
GI50 [8]: < 0.01 µM
GI50 [9]: 3.18 µM
GI50 [10]: < 0.01 µM
GI50 [11]: 0.01 µM
GI50 [12]: 1.01 µM
GI50 [13]: < 0.01 µM
GI50 [14]: < 0.01 µM
GI50 [15]: 0.02 µM
GI50 [47]: < 0.01 µM
GI50 [16]: < 0.01 µM
GI50 [17]: < 0.01 µM
GI50 [18]: < 0.01 µM
GI50 [19]: < 0.01 µM
GI50 [20]: < 0.01 µM
GI50 [21]: < 0.01 µM
GI50 [22]: < 0.01 µM
GI50 [23]: < 0.01 µM
GI50 [24]: < 0.01 µM
GI50 [25]: < 0.01 µM
inhibition [26]: Active
GI50 [27]: < 0.01 µM
GI50 [28]: 0.01 µM
GI50 [29]: < 0.01 µM
CC50 [30]: 0.0386 µM
GI50 [31]: < 0.01 µM
GI50 [32]: < 0.01 µM
GI50 [33]: 0.05 µM
GI50 [34]: < 0.01 µM
GI50 [35]: < 0.01 µM
GI50 [36]: < 0.01 µM
GI50 [37]: < 0.01 µM
GI50 [38]: < 0.01 µM
GI50 [39]: < 0.01 µM
GI50 [40]: < 0.01 µM
GI50 [41]: < 0.01 µM
GI50 [42]: < 0.01 µM
GI50 [43]: < 0.01 µM
GI50 [44]: 2.99 µM
GI50 [45]: < 0.01 µM
GI50 [46]: 0.03 µM
